Experimental data published in PubChem BioAssay AID463079 (The Scripps Research Institute Molecular Screening Center, 2010).
The whole screen tested about 330,000 compounds, of which about 2,000 (0.61%) were called active.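 How the source made its calls: active means inhibition above that plate's mean sample inhibition plus 3 SD (cut at about 26% in these data); inactive means the rest.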 Many of the other results were omitted from the sample, so actives are more common in it than they were.

Assay: ATP-evoked calcium signal inhibitors, parental CHO, primary screen, counter-screen for OX1R antagonist project, cell-based, fluorescence, Fluo-8 calcium dye (AID 463079);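 further: 0% = ATP-challenged DMSO wells and 100% = DMSO wells without ATP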
Conditions: parental CHO-K1, ATP-induced calcium, Fluo-8 fluorescence; at 5.6 µM; stronger effect = higher value
Summary of the method: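 Measured by: calcium-sensitive Fluo-8 fluorescence / Test system: CHO parental line / Controls: ATP-challenged DMSO wells low, unchallenged DMSO wells high / Measure: % inhibition / Compound: single nominal dose of 5.6 µM per compound / Replicates: single well per compound, no replicates / Reagent: ATP as calcium-mobilizing challenge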

Compound | inhibition
CSc1ccccc1C(=O)Nc1cccc(C(C)=O)c1 | -10% (inactive)
CC1CCN(c2ccc(-c3ccc(NC(=O)c4ccco4)cc3)nn2)CC1 | 45% (active)
CC[C@]12c3[nH]c4cc(CCC(=O)N(C)C)ccc4c3CCN1C(=O)[C@@H](CC(=O)NCCCN(C)C)C[C@@H]2C(=O)N1CCN(C(=O)c2ccco2)CC1 | -12.2% (inactive)
COc1ccc(C(=O)Nc2cc(C)ccc2NC(=O)COc2ccccc2)cc1 | -7.7% (inactive)
Cc1cc(OCC(=O)NC2CCN(C)CC2)ccc1[N+](=O)[O-] | -4.54% (inactive)
Cc1ccc(CN(Cc2cccnc2)C(=S)Nc2cc(Cl)ccc2C)cc1 | 64.7% (active)
CCOc1ccc(/C=N/NC(N)=S)cc1 | -2.97% (inactive)
Cc1ccc(S(=O)(=O)N2CCN(C(=O)COC(=O)c3c(C)noc3C)CC2)c(C)c1 | -5.91% (inactive)
Cc1c(NC(=O)CSc2cccc3cccnc23)c(=O)n(-c2ccccc2)n1C | 25.1% (active)
CCn1c(CSCc2c(Cl)cccc2Cl)n[nH]c1=S | 4.32% (inactive)
Cc1ccc(CN(Cc2cccnc2)C(=S)Nc2cccc(Cl)c2C)cc1 | -2.11% (inactive)
O=c1c2ccccc2nc2n1C(CSCc1ccccc1)CS2 (stereo unspecified) | 2.02% (inactive)
COc1cc(OC)c2c(-c3cccc(-c4cccc(N)c4)c3)cc(=O)oc2c1 | -15.7% (inactive)
CCc1ccc(CN(C)C(=O)CCc2nnc(-c3ccc(-c4ccccc4)cc3)o2)nc1 | 2.52% (inactive)
CCCOC(=O)c1[nH]c2c(c1C)C(=O)CC(c1cccs1)C2 (stereo unspecified) | -21.6% (inactive)
COc1ccc(Cl)cc1-n1c(C)cc(C(=O)OCC(=O)N2CC(=O)Nc3ccccc32)c1C | -26.4% (inactive)
Cc1cc(C(=O)O)c(S(C)(=O)=O)s1 | -2.26% (inactive)
CCN1CCN(c2ccc(NC(=O)c3cnccn3)cc2)CC1 | -2.98% (inactive)
CC[C@]1(C(=O)OC)[C@H]2C(=O)N(Cc3ccccc3)C(=O)[C@H]2[C@H]2CN=C(SCc3ccc(Cl)cc3)N21 | -19.6% (inactive)
CN(C(=O)CC1C(=O)NCCN1Cc1ccc(F)cc1Cl)C1CCCCC1 (stereo unspecified) | -17.1% (inactive)
COc1ccc(-c2csc(NC(=O)COC(=O)c3ccc(Br)o3)n2)cc1 | -1.84% (inactive)

Compound | inhibition
CCOC(=O)N1CCN(C(=O)CSc2nc(=O)n3cccc(C)c3n2)CC1 | -15.5% (inactive)
Cc1nc2ccccc2c(=O)n1NC(=O)c1ccccc1 | -3.13% (inactive)
CCOC(=O)N1CCC(=NNC(N)=O)CC1 | -14.6% (inactive)
CC(C)Cc1nnc(NC(=O)CCNC(=O)c2ccccc2Cl)s1 | -7.69% (inactive)
CC(=O)NC(CC(=O)O)c1ccc(F)cc1 (stereo unspecified) | 14.5% (inactive)
Fc1ccccc1COc1cccc2cccnc12 | -22.9% (inactive)
O=S(=O)(c1cccc(Cn2nnc(-c3ccc(F)cc3)n2)c1)N1CCOCC1 | 41.7% (active)
O=C(CSc1ncn[nH]1)Nc1nc(-c2cccc([N+](=O)[O-])c2)cs1 | 29.9% (active)
CN(C)c1ccc(C(CC(=O)O)C(=O)O)cc1 (stereo unspecified) | 26.3% (active)
O=C(NCC1CCCO1)/C(=C/c1ccc(Cl)cc1)NC(=O)c1ccccc1 (stereo unspecified) | -2.9% (inactive)
COc1cccc(-c2coc3cc4oc(=O)c(CC(=O)O)c(C)c4cc23)c1 | 1.98% (inactive)
Cc1nn(C)cc1/C=C1\CCC/C(=C\c2cn(C)nc2C)C1=O | 1.91% (inactive)
N#Cc1ccc(C(=O)Nc2nc(-c3cccs3)c(C(=O)C(F)(F)F)s2)cc1 | 25.4% (active)
CC1C/C(=N/NC(=O)c2cccs2)CC(C)(C)C1 (stereo unspecified) | 5.84% (inactive)
CCCCCCCNC(=O)C1(CC2CC(c3cccc(Br)c3)=NO2)CCN(C(=O)c2cc(OCC)c(OCC)c(OCC)c2)CC1 (stereo unspecified) | -43.7% (inactive)
CN(C)S(=O)(=O)c1ccc(NC(=O)N2CCOCC2)cc1 | -16.7% (inactive)
Cc1ccc(-c2nc(COC(=O)c3c(C)noc3C)cs2)cc1 | 44.1% (active)
N#CC1(NC(=O)COC(=O)Cc2n[nH]c(=O)c3ccccc23)CCCCC1 | -1.72% (inactive)
CCSc1nsc(NC(=O)Nc2ccccc2OC)n1 | -18.1% (inactive)
CC(=O)c1c(C)oc2ccc(NS(=O)(=O)c3ccccc3)cc12 | -0.19% (inactive)
COc1ccccc1Oc1ccc(S(=O)(=O)Nc2cccnc2)cc1 | 36.9% (active)

Compound | inhibition
CN(C)c1ccc(/C=C2\NC(=S)N(Cc3ccccc3)C2=O)cc1 | 70.7% (active)
COc1ccc(-c2cnc(SCCNC(=O)c3ccc4c(c3)OCO4)[nH]2)cc1 | -9.72% (inactive)
O=C(CN1C(=O)NC(Cc2c[nH]c3ccccc23)C1=O)Nc1ccccc1C(F)(F)F (stereo unspecified) | -8.55% (inactive)
Cc1ccc(SC(=O)COc2ccc(C)c(C)c2)cc1 | 11.9% (inactive)
O=C(CC(O)(C(F)(F)F)C(F)(F)F)Nc1ccc(Cl)c(Cl)c1 | 72.5% (active)
COc1ccc(NC2CCCN(C(=O)c3ccncc3)C2)cc1 (stereo unspecified) | -8.33% (inactive)
Cc1ccc(NC(=O)CN(C)CC(=O)Nc2cccc(F)c2)cc1[N+](=O)[O-] | 68.4% (active)
Cc1cccc(NC(=S)NCCc2ccc(F)cc2)c1C | -8.34% (inactive)
Cc1ccc2c(c1)NC(=O)[C@@]1(C)[C@@H](c3ccccc3)[C@H]3COc4ccc(Cl)cc4[C@@H]3N1C2=O | -11.9% (inactive)
O=C(CSc1ncn[nH]1)Nc1nsc(-c2ccccc2)n1 | 0.25% (inactive)
O=C(O)CN(Cc1ccco1)S(=O)(=O)c1ccccc1 | -6.05% (inactive)
COc1ccc(OC)c(-c2csc(NC(=O)COC(=O)C3CC3)n2)c1 | -16.7% (inactive)
Cc1oc2c(F)c(F)c(F)c(F)c2c1S(=O)(=O)Nc1cccc(C(F)(F)F)c1 | 42.3% (active)
Cc1ccc(C)c(Cn2nnc3c(=O)[nH]c(C(=O)Nc4ccc(F)cc4)nc32)c1 | -8.13% (inactive)
Cc1cc2oc(=O)cc(-c3ccccc3)c2c(C)c1-c1ccc(OC(F)(F)F)cc1 | -24% (inactive)
Cc1cccc(C)c1NC(=O)CNC(=O)c1c(C)nn(-c2ccccc2)c1C | 9.7% (inactive)
C=C(Br)CN1CCN(CC(=C)Br)CC1 | 4.29% (inactive)
OCCN(Cc1ccccc1)Cc1ccc(Cl)cc1 | -28.2% (inactive)
CCOc1cc(N2CCOCC2)c(OCC)cc1NC(=O)C1=NN(c2cccc(C)c2)C(=O)CC1 | -30.7% (inactive)
